Activity calls are given as the source filed them. No cut-off for these calls is given here.
What was measured:
[1] = tested on: KOPN-8; assay: Induction of apoptosis in human KOPN8 cells assessed as upregulation of cleaved PARP level at 0.5 uM pre-treated with NAC for 1 hr and measured after 3 hrs by Western blot analysis; format: functional, cell-based
Summary of the method: (§1)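 KOPN-8 cells were exposed to compound for 3 h and 24 h, with or without N-acetylcysteine added to a parallel set as antioxidant. Lysates were analysed by Western blot for cleaved PARP, Mcl-1, Ser-2-phosphorylated RNAPII CTD, cMyc, total Rb and pRb. Signals were compared against controls for dose-dependent change.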

[2] = tested on: KOPN-8; assay: Induction of apoptosis in human KOPN8 cells assessed as effect on Mcl-1 level at 0.5 uM after 3 hrs by Western blot analysis relative to control; format: functional
[3] = tested on: SUP-B15; assay: Induction of apoptosis in human SUP-B15 cells assessed as necrotic cells at 5 uM after 24 hrs by Annexin V-FITC/propidium iodide staining-based flow cytometry (reference value: 9.2%); format: functional
[4] = tested on: MDA-MB-231; assay: Cell cycle arrest in human MDA-MB-231 cells assessed as accumulation at G2/M phase at 5 uM after 24 hrs by propidium iodide staining-based flow cytometry (reference value: 9.38%); format: functional
[5] = tested on: KOPN-8; assay: Cell cycle arrest in human KOPN8 cells assessed as accumulation at G0/G1 phase at 10 uM after 24 hrs by propidium iodide staining-based flow cytometry (reference value: 24.77%); format: functional
Summary of the method: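 KOPN-8 cells treated 24 h alongside a DMSO vehicle and a staurosporine (2.0 µM) positive control. Apoptosis was scored by FITC Annexin V / propidium iodide flow cytometry with quadrant gating (early, late apoptotic). DNA content was measured by PI staining to give the percentage of cells in G0/G1, S and G2/M. Groups were compared by t-test; error bars are SD.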

[6] = tested on: SUP-B15; assay: Induction of apoptosis in human SUP-B15 cells assessed as early apoptotic cells at 10 uM after 24 hrs by Annexin V-FITC/propidium iodide staining-based flow cytometry (reference value: 0.1%); format: functional
[7] = target: T1, Retinoblastoma-associated protein (Homo sapiens) (UniProt P06400); assay: Inhibition of Rb phosphorylation in human KOPN8 cells assessed as ratio of phosphorylated Rb to total Rb levels at 30 uM pre-treated with NAC for 1 hr and measured after 3 hrs by Western blot analysis relative to control; format: cell-based
T1 sequence (whole entry): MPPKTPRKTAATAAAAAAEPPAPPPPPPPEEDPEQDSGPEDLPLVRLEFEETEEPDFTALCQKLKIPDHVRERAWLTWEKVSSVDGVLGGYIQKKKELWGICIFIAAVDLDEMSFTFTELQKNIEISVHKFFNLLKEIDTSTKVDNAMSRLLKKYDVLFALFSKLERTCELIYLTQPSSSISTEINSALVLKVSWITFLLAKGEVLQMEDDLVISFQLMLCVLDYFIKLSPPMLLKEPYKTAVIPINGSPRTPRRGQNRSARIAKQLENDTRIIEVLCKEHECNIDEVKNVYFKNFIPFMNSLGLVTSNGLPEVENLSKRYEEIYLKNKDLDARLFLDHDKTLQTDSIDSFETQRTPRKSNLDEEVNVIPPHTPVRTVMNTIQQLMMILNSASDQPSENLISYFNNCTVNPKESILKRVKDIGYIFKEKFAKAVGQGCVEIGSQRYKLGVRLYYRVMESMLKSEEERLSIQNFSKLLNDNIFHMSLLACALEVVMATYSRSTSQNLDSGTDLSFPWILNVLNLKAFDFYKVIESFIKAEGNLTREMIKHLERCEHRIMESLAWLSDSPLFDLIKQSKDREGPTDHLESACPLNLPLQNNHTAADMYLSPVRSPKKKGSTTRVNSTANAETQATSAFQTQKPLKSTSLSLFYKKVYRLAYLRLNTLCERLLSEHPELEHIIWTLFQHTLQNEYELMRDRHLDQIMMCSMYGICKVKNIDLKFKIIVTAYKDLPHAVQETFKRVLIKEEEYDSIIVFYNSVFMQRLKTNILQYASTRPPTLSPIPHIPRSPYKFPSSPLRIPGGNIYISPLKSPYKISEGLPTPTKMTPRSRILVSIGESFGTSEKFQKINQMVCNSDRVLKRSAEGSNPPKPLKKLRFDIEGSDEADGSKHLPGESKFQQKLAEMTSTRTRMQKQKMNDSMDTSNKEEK
Summary of the method: (§2)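 KOPN-8 pre-B ALL cells were treated for 3 h and 24 h, with or without N-acetyl cysteine added to a parallel set of cells as an antioxidant/ROS quencher. Lysates were analysed by Western blot for phosphorylated Rb and total Rb. The same blots also probed PARP cleavage, Mcl-1, Ser-2-phosphorylated RNAPII CTD and cMyc.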

[8] = species: Homo sapiens; assay: Inhibition of RNA polymerase 2 C-terminal domain phosphorylation at Ser2 residue in human KOPN8 cells at 100 uM after 3 hrs by Western blot analysis relative to control; format: cell-based; summary of the method: as §1
[9] = tested on: KOPN-8; assay: Induction of apoptosis in human KOPN8 cells assessed as downregulation of Mcl-1 level after 3 to 24 hrs by Western blot analysis; format: functional, cell-based
Summary of the method: (§3)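 KOPN-8 cells were treated at 10–100 µM final, with or without N-acetylcysteine co-addition, for 3 h and 24 h. Lysates were analysed by Western blot for PARP cleavage, Mcl-1, phospho-Ser2 RNAPII CTD, c-Myc, total Rb and pRb. Levels are relative to the vehicle control.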

[10] = tested on: KOPN-8; assay: Induction of apoptosis in human KOPN8 cells assessed as upregulation of cleaved PARP level at 100 uM pre-treated with NAC for 1 hr and measured after 24 hrs by Western blot analysis; format: functional, cell-based; summary of the method: as §1
[11] = tested on: KOPN-8; assay: Effect on c-Myc expression in human KOPN8 cells at 30 uM after 24 hrs by Western blot analysis relative to control; format: functional; summary of the method: as §3
[12] = tested on: KOPN-8; assay: Induction of apoptosis in human KOPN8 cells assessed as effect on Mcl-1 level at 10 uM pre-treated with NAC for 1 hr and measured after 24 hrs by Western blot analysis relative to control; format: functional
[13] = target: T1, Retinoblastoma-associated protein (Homo sapiens); assay: Inhibition of Rb phosphorylation in human KOPN8 cells assessed as ratio of phosphorylated Rb to total Rb levels at 100 uM pre-treated with NAC for 1 hr and measured after 3 hrs by Western blot analysis relative to control; format: cell-based; summary of the method: as §2
[14] = tested on: KOPN-8; assay: Effect on c-Myc expression in human KOPN8 cells at 10 uM pre-treated with NAC for 1 hr and measured after 3 hrs by Western blot analysis relative to control; format: functional
[15] = species: Homo sapiens; assay: Inhibition of RNA polymerase 2 C-terminal domain phosphorylation at Ser2 residue in human KOPN8 cells at 100 uM after 24 hrs by Western blot analysis relative to control; format: cell-based; summary of the method: as §1
[16] = tested on: KOPN-8; assay: Induction of apoptosis in human KOPN8 cells assessed as effect on Mcl-1 level at 30 uM after 24 hrs by Western blot analysis relative to control; format: functional; summary of the method: as §1
[17] = species: Homo sapiens; assay: Inhibition of RNA polymerase 2 C-terminal domain phosphorylation at Ser2 residue in human KOPN8 cells at 30 uM after 24 hrs by Western blot analysis relative to control; format: cell-based; summary of the method: as §1
[18] = tested on: KOPN-8; assay: Induction of apoptosis in human KOPN8 cells assessed as effect on Mcl-1 level at 10 uM pre-treated with NAC for 1 hr and measured after 3 hrs by Western blot analysis relative to control; format: functional

fold change (FC) [7] | fold change (FC) [13] | Compound | Activity [1] | fold change (FC) [2] | Activity [3] [%] | Activity [4] [%] | Activity [5] [%] | Activity [6] [%] | fold change (FC) [8] | Activity [9] | Activity [10] | fold change (FC) [11] | fold change (FC) [12] | fold change (FC) [14] | fold change (FC) [15] | fold change (FC) [16] | fold change (FC) [17] | fold change (FC) [18]
– | – | CN(C)C(=O)c1cc2cnc(Nc3ccc(N4CCNCC4)cn3)nc2n1C1CCCC1 [RIBOCICLIB] | inactive | 0.9 | 25.7 | 4.51 | – | – | – | – | – | – | – | – | – | – | – | –
1 | 1.1 | COc1ccc(-c2c(I)c(=O)c3c(OC)cc(OC)cc3n2S(=O)(=O)c2ccc(OC)cc2)cc1 | – | – | – | – | 47.22 | 0.1 | 1.4 | Dose-dependent effect | Active | 0.9 | 0.8 | 0.9 | 0.2 | 0.7 | 1.6 | 0.8

From ChEMBL document CHEMBL4196009, “Novel vitexin-inspired scaffold against leukemia” (Eur J Med Chem, 2018)
